# Test results reported in ChEMBL document CHEMBL3751664, “Design, Synthesis, and Identification of Silicon Incorporated Oxazolidinone Antibiotics with Improved Brain Exposure” (ACS Med Chem Lett, 2015).
# Experiments:
# [1] = Plasma protein binding in human; assay type: ADME, cell-free; conditions: read-out: PPB (converted)
# [2] = test system: Plasma; assay: Metabolic stability in rat plasma by LC-MS/MS analysis; assay type: ADME, cell-free
# How it was run: (§1)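 Plasma stability is expressed as % compound remaining after incubation in plasma.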
# [3] = Cmax in BALB/c mouse brain at 10 mg/kg, po by LC-MS/MS analysis; assay type: ADME, organism-based; parameters: dose 10 mg/kg, route oral
# How it was run: (§2)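 Single oral 10 mg/kg dose, with 2 animals per group. Brain and plasma sampled; brain Cmax is reported as μg/g and brain AUC0-t and AUC0-inf as μg·h/g. Brain-to-plasma ratios are derived from AUC values, and also from Cmax.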
# [4] = Metabolic stability in mouse liver microsomes after 30 mins by LC-MS/MS analysis; assay type: ADME; conditions: read-out: Stability
# How it was run: (§3)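 Compounds are incubated with liver microsomes for 30 min, and the result is expressed as % parent remaining (% metabolic stability).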
# [5] = test system: Neisseria meningitidis; assay: Antibacterial activity against clinical isolate Neisseria meningitidis 184 by microbroth dilution method; assay type: functional
# How it was run: (§4)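 Minimum inhibitory concentration (MIC) read by broth microdilution and reported in μg/mL. The same microbroth screen was run on the broader panel of facultative bacteria.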
# [6] = Metabolic stability in rat liver microsomes after 30 mins by LC-MS/MS analysis; assay type: ADME; conditions: read-out: Stability; how it was run: as §3
# [7] = test system: Streptococcus pneumoniae; assay: Antibacterial activity against Streptococcus pneumoniae ATCC 49619 by microbroth dilution method; assay type: functional
# How it was run: (§5)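 MIC is determined by broth microdilution and expressed in μg/mL.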
# [8] = test system: Neisseria meningitidis; assay: Antibacterial activity against clinical isolate Neisseria meningitidis E-63 by microbroth dilution method; assay type: functional; how it was run: as §4
# [9] = test system: Plasma; assay: Metabolic stability in human plasma by LC-MS/MS analysis; assay type: ADME, cell-free; how it was run: as §1
# [10] = AUC (0 to t) in BALB/c mouse plasma at 10 mg/kg, po by LC-MS/MS analysis; assay type: ADME, organism-based; how it was run: as §2
# [11] = test system: Neisseria meningitidis; assay: Antibacterial activity against clinical isolate Neisseria meningitidis 306 by microbroth dilution method; assay type: functional; how it was run: as §4
# [12] = Solubility of compound at pH 2.2 by HPLC analysis; assay type: physicochemical; conditions: buffer
# [13] = Cmax in BALB/c mouse plasma at 10 mg/kg, po by LC-MS/MS analysis; assay type: ADME, organism-based; parameters: dose 10 mg/kg, route oral; how it was run: as §2
# [14] = test system: Neisseria meningitidis; assay: Antibacterial activity against clinical isolate Neisseria meningitidis M-1 by microbroth dilution method; assay type: functional; how it was run: as §4
# [15] = Ratio of Cmax in brain to plasma in BALB/c mouse at 10 mg/kg, po; assay type: ADME, organism-based; how it was run: as §2
# [16] = Solubility of compound at pH 7.4 by HPLC analysis; assay type: physicochemical; conditions: buffer
# [17] = test system: Streptococcus pneumoniae; assay: Antibacterial activity against Streptococcus pneumoniae ATCC 6303 by microbroth dilution method; assay type: functional; how it was run: as §5
# [18] = test system: Streptococcus pneumoniae; assay: Antibacterial activity against pencillin-resistant erm+ve Streptococcus pneumoniae ATCC 700904 by microbroth dilution method; assay type: functional; how it was run: as §5
# [19] = test system: Brain; assay: AUC (0 to t) in BALB/c mouse brain at 10 mg/kg, po by LC-MS/MS analysis; assay type: ADME, organism-based; conditions: in vivo; how it was run: as §2
# [20] = test system: Neisseria meningitidis; assay: Antibacterial activity against clinical isolate Neisseria meningitidis E-95 by microbroth dilution method; assay type: functional; how it was run: as §4
# [21] = Solubility of compound at pH 4.5 by HPLC analysis; assay type: physicochemical; conditions: buffer
# [22] = AUC (0 to infinity) in BALB/c mouse plasma at 10 mg/kg, po by LC-MS/MS analysis; assay type: ADME, organism-based; parameters: dose 10 mg/kg, time infinity, route oral; how it was run: as §2
# [23] = Solubility of compound at pH 1.2 by HPLC analysis; assay type: physicochemical; conditions: buffer
# [24] = test system: Streptococcus pneumoniae; assay: Antibacterial activity against linezolid-resistant Streptococcus pneumoniae 6303 by microbroth dilution method; assay type: functional; how it was run: as §5
# [25] = Metabolic stability in human liver microsomes after 30 mins by LC-MS/MS analysis; assay type: ADME; conditions: read-out: Stability; how it was run: as §3
# [26] = Ratio of AUC (0 to infinity) in brain to plasma in BALB/c mouse at 10 mg/kg, po; assay type: ADME, organism-based; how it was run: as §2
# [27] = test system: Brain; assay: AUC (0 to infinity) in BALB/c mouse brain at 10 mg/kg, po by LC-MS/MS analysis; assay type: ADME, organism-based; parameters: dose 10 mg/kg, time infinity, route oral; conditions: in vivo; how it was run: as §2
# [28] = Solubility of compound at pH 10.2 by HPLC analysis; assay type: physicochemical; conditions: buffer
# [29] = Ratio of AUC (0 to t) in brain to plasma in BALB/c mouse at 10 mg/kg, po; assay type: ADME, organism-based; how it was run: as §2
SMILES,fraction unbound [1],Stability [2] [%],Cmax [3] [ng/g],remaining at 0.5 h [4] [%],MIC [5] [µg/mL],remaining at 0.5 h [6] [%],MIC [7] [µg/mL],MIC [8] [µg/mL],Stability [9] [%],AUC(0-t) [10] [ng·h/mL],MIC [11] [µg/mL],solubility [12] [µM],Cmax [13] [ng/mL],MIC [14] [µg/mL],AUCt [19] [µg·h/g],MIC [20] [µg/mL],AUC(0-inf) [22] [ng·h/mL],MIC [24] [µg/mL],remaining at 0.5 h [25] [%],AUC [27] [µg·h/g],other results
CC(=O)NC[C@H]1CN(c2cc(F)c(N3CC[Si](C)(C)CC3)c(F)c2)C(=O)O1,0.004,94.7,5580,68.4,> 32,9.6,16,> 32,100,5800,> 32,43,2020,> 32,14.74,> 32,6210,> 32,69.8,16.44,Kp [15]: 2.76; solubility [16]: 17 µM; MIC [17]: 8 µg/mL; MIC [18]: 16 µg/mL; solubility [21]: 20 µM; solubility [23]: 48 µM; Kp [26]: 2.65; solubility [28]: 20 µM; Kp [29]: 2.54
COC(=S)NC[C@H]1CN(c2ccc(N3CC[Si](C)(C)CC3)c(F)c2)C(=O)O1,–,100,1470,15.2,32,5.7,4,32,100,870,32,47,370,32,3.11,32,930,32,43,3.24,Kp [15]: 3.96; solubility [16]: 2 µM; MIC [17]: 4 µg/mL; MIC [18]: 4 µg/mL; solubility [21]: 9 µM; solubility [23]: 48 µM; Kp [26]: 3.49; solubility [28]: 2 µM; Kp [29]: 3.57
CC(=O)NC[C@H]1CN(c2ccc(N3CC[Si](C)(C)CC3)c(F)c2)C(=O)O1,0.0567,97.3,1330,40.8,> 32,10.8,8,32,100,1780,> 32,50,1050,> 32,3.01,> 32,1800,> 32,48.9,3.05,Kp [15]: 1.27; solubility [16]: 40 µM; MIC [17]: 4 µg/mL; MIC [18]: 4 µg/mL; solubility [21]: 41 µM; solubility [23]: 50 µM; Kp [26]: 1.69; solubility [28]: 41 µM; Kp [29]: 1.69
CC(=O)NC[C@H]1CN(c2ccc(N3CCOCC3)c(F)c2)C(=O)O1 [LINEZOLID],0.74,100,450,100,8,88.3,–,8,100,7580,8,–,3650,8,0.83,8,7700,32,100,0.9,–
